Source: PubChem
Rows were chosen to be rich in hits. Some 1.9% of all compounds tested hit in one or more screens of this group.
VIM-2 inh: blocks Pseudomonas aeruginosa VIM-2 metallo-beta-lactamase. purified VIM-2, nitrocefin hydrolysis, epi-absorbance fluorescence. inhibition, % at 5.6 µM. hit rate 0.89% among 290,000. AID 1527;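 active means inhibition above the mean of all tested compounds plus 3 SD, cutoff set per screening run, cut at about 7.5% in these data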;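 further: red hydrolysis product quenches plate fluorescence so inhibitors raise well fluorescence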
DNA FID counter: counter-screen for HCV NS3 helicase inhibitors: DNA intercalator displacement | DNA fluorescent intercalator displacement, fluorescence | inhibition, % at 7.9 µM | hit rate 0.17% among 290,000 | AID 1845; in the data active means inhibition above about 37%;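 further: higher means more ethidium bromide displaced from hairpin DNA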
HCV NS3 hel inh: inhibitors of Hepatitis C virus NS3 helicase; NS3 helicase DNA unwinding, Cy5 molecular beacon fluorescence; inhibition, % at 10.9 µM; hit rate 0.56% among 290,000;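 active means inhibition above the mean of all tested compounds plus 3 SD, set per campaign, cut at about 35% in these data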
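Assay system: hepatitis C virus NS3 helicase domain fragment enzyme. Also added: annealed dual-labelled DNA beacon duplex, ATP-started. Timing: 1 h reaction at 25 °C, ATP-initiated. Technique: Cy5 fluorescence at 0 and 60 min, beacon hairpin quenching. Evaluation: % inhibition of unwinding. Replication: one well per compound.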
IMP-1 inhibitor: blocks Pseudomonas aeruginosa IMP-1 metallo-beta-lactamase; hit rate 0.45% among 290,000; purified IMP-1, nitrocefin hydrolysis, epi-absorbance fluorescence; inhibition, % at 5.6 µM;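 active means inhibition above the mean plus 3 SD of all compounds in the same screening run, cut at about 4.5% in these data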
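assay system = purified recombinant IMP-1 metallo-beta-lactamase enzyme | schedule = 15 min preincubation plus 25 min reaction at 25 °C | signal = Epi-absorbance fluorescence, 480 nm excitation, 530 nm emission | read-out basis = percent inhibition from optical density relative to buffer-blank wells | controls = IMP-1 with DMSO as 0%, enzyme-free DMSO as 100%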
A number is an active result; i = inactive.

SMILES | VIM-2 inh | DNA FID counter | HCV NS3 hel inh | IMP-1 inhibitor
Cc1cc(NCCN2CCOCC2)c2ccc3ccccc3c2n1 | 8.8 | 47 | i | i
CCN1CCN(C(=O)c2cc3c(=O)oc4ccc(C)cc4c3s2)CC1 | 8.4 | i | i | i
COc1cc2cccc(OC)c(=O)c2c(O)c1OC | i | i | i | i
Cc1cccc(-n2c(C)n[nH]c2=S)c1 | 8.0 | i | i | i
CCO[C@H]1OC(C(=O)N2CCCCCCC2)=C[C@@H](c2coc3ccccc3c2=O)[C@@H]1CCCO | i | i | i | i
COc1cccc(/C=C(\CC(=O)O)c2nc3ccccc3s2)c1 | i | i | i | i
CC(C)Cn1c(=O)c2sccc2n2c(CCCC(=O)N3CCC(N4CCCCC4)CC3)nnc12 | 7.7 | i | i | i
COc1ccc(CCN(C)C(=O)Cc2ccc(-c3ccccc3)cc2)cc1OC | i | i | i | 8.5
O=c1c2[nH]c3ccc(Br)cc3c2ncn1CCCn1ccnc1 | i | i | i | 5.9
CCOc1cc(/C=C2\SC(=O)N(c3ccc(O)cc3)C2=O)ccc1O | 10.2 | i | i | i
Cc1ccccc1N1C(=O)C(Cc2ccc(F)cc2)S/C1=C(\C#N)C(N)=O (configuration not stated) | i | i | i | i
CSCC[C@H](NC(=O)COc1cc2c(c3oc(=O)c(C)c(C)c13)CCC(C)(C)O2)C(=O)O | i | i | i | i
O=C(Nc1nnc(SCc2ccc(F)cc2)s1)C1CC(=O)N(Cc2ccccc2)C1 (configuration not stated) | i | i | i | i
CCOC(=O)/C(N=Nc1sc(C(=O)OC)c(C)c1C(=O)OCC)=C(\O)CCl | i | i | i | 4.7
N/C(=N\OC(=O)c1ccccc1Br)c1ccc([N+](=O)[O-])cc1 | i | i | i | 12
CCC1CCCCN1S(=O)(=O)c1ccc(C(=O)N(CCCN(C)C)c2nc3cc4c(cc3s2)OCO4)cc1 (configuration not stated) | i | 39 | i | i
N#Cc1ccc(C(=O)Nc2cccc(NC(=O)c3ccco3)c2)c(F)c1 | i | i | i | i
C#CCOCCOCCOCCNc1nc(N2CCN(C(=O)[C@H](CCCCN)n3cc([C@@H](N)CO)nn3)CC2)nc(N2CCN(C(=O)[C@H](Cc3cc4ccccc4[nH]3)n3cc([C@@H](N)Cc4ccc(O)cc4)nn3)CC2)n1 | i | 55 | i | i
Cc1cnc(C(=O)OCC(=O)N(C(C)C)C(C)C)cn1 | i | i | i | 5.4
CC(=O)Nc1ccc(S(=O)(=O)N(C)CC(=O)N/N=C/c2ccc(C(=O)O)cc2)cc1 | i | i | i | i
COc1cccc(CNC(=O)CN2C(=O)CSc3ccc(S(=O)(=O)N4CCOCC4)cc32)c1 | i | i | i | i
COC(=O)c1c(-c2cccnc2)csc1NC(=O)c1cc(C)on1 | 9.7 | i | i | i
CN(C)c1ccc2c3c(cccc13)C(=O)N(c1ccccc1)C2=O | i | i | i | i
Cn1c2ccccc2c2nnc(SCC(N)=O)nc21 | 8.0 | i | i | i
CCN(CC)CCNC(=O)c1ccc(Cl)c(S(=O)(=O)Nc2ccccc2OC)c1 | i | i | i | 5.4
SMILES | VIM-2 inh | DNA FID counter | HCV NS3 hel inh | IMP-1 inhibitor
Cc1cccc(C)c1OCC(=O)Nc1ccc2c(c1)OCCO2 | i | i | i | i
CN(C)CCCNc1cc(C(C)(C)C)nc2c(-c3ccccc3)cnn12 | i | 48 | i | i
CCOC(=O)CNC(=O)Cn1cnc2c(cnn2-c2ccc(C)cc2)c1=O | i | i | i | i
CC(=O)c1ccc(S(=O)(=O)N2CCCCC2C(=O)O)cc1 (configuration not stated) | i | i | i | i
Cc1ccccc1-c1nc(CS(=O)(=O)CC(=O)NCCCN2CC(C)CC(C)C2)c(C)o1 (configuration not stated) | i | 37 | i | i
COc1ccc(-c2cc(C(F)(F)F)nc(-n3cncn3)n2)cc1 | 11.3 | i | i | i
COc1ccc(Cl)cc1Nc1nc(N)c2ccccc2n1 | i | 37 | i | i
Cc1sc(-c2ccncc2)nc1OC(=O)c1cc(Cl)cc(Cl)c1 | i | i | i | 5.7
Cc1c(CC(=O)O)c(=O)oc2c(C)c(OCc3ccc(F)cc3Cl)ccc12 | i | i | i | 20.4
COc1cccc(N2CCN(C(=O)c3ccc(-c4ccccc4)cc3)CC2)c1 | i | i | i | i
CC(=O)C1=C(O)C(=O)N(c2ccc(O)cc2)C1c1ccc(Cl)cc1 (configuration not stated) | i | i | i | i
COc1ccc(-c2nc(CS(=O)(=O)CC(=O)NCCc3ccc(C)cc3)c(C)o2)cc1 | i | i | i | 6.2
Cn1cc(-c2nnc(-c3ccccc3)o2)c2ccccc21 | i | i | i | 4.9
COc1ccc(-c2nn(CCC(=O)O)cc2CCC(=O)O)cc1 | i | i | i | i
CC1CCCCN1S(=O)(=O)c1ccc(C(=O)N(CCCN(C)C)c2nc3ccc(Br)cc3s2)cc1 (configuration not stated) | i | 38 | i | i
c1ccc(-c2ccc(OCCCNC3CCCC3)cc2)cc1 | i | 41 | i | i
CCCCCCC(=O)NN1CCN(C)CC1 | i | i | i | 8.0
NC(=O)C1=C[C@@H](c2csc3ccccc23)C[C@@H](OCCCCO)O1 | i | i | i | 6.3
S=c1[nH]nc(Cc2ccccc2)n1Cc1ccco1 | i | i | i | i
CSc1nc(N2CCOCC2)c2sccc2n1 | 8.1 | i | i | i
O=C1CCCCC1Sc1nnc(-c2ccc3c(c2)OCO3)o1 (configuration not stated) | i | i | i | i
CCOC(=O)/C(=C\C=C1/Sc2cc(OCC)c(OCC)cc2N1CC)C(C)=O | i | i | i | 4.8
Cc1ccccc1Cn1c(C)cc(C)c(C#N)c1=O | i | i | i | 4.5
Cc1sc2nc(SCC(=O)N3CCN(CCO)CC3)n(-c3ccccc3)c(=O)c2c1C | 24 | i | i | i
C#CCOCCOCCOCCNc1nc(N2CCN(C(=O)[C@H](CCCCN)n3cc([C@@H](N)CC(C)C)nn3)CC2)nc(N2CCN(C(=O)[C@H](CCCCN)n3cc([C@@H](N)CC(C)C)nn3)CC2)n1 | i | 58.0 | i | i
SMILES | VIM-2 inh | DNA FID counter | HCV NS3 hel inh | IMP-1 inhibitor
CC1CCc2c(sc3nc(CSc4nnnn4C)[nH]c(=O)c23)C1 (configuration not stated) | i | i | i | i
COc1cccc(NC(=O)CC(=O)c2ccccc2)c1 | i | i | i | i
Cc1cc(=O)oc2cc(OCC(=O)NC3CC(C)(C)NC(C)(C)C3)c(Cl)cc12 | i | i | i | i
O=C(c1cc(-c2ccccc2)nc2ccccc12)N1CCCC1 | i | i | i | i
O=C(O)c1ccccc1C(=O)c1ccc(Cl)cc1 | i | i | i | i
CC1CCN(C(=O)CSc2ccc(-c3ccccc3)nn2)CC1 | i | i | i | i
Cc1[nH]c2ccccc2c1/C=C/C(=O)c1ccncc1 | 8.5 | i | i | i
C#CCOCCOCCOCCNc1nc(N2CCN(C(=O)[C@H](CCCCN)n3cc([C@@H](N)CC(C)C)nn3)CC2)nc(N2CCN(C(=O)[C@H](Cc3cc4ccccc4[nH]3)n3cc([C@@H](N)Cc4ccc(O)cc4)nn3)CC2)n1 | i | 76 | i | i
Clc1nn2cnnc2c2ccccc12 | i | i | i | i
